The list is not random: actives were taken first. Their share in the collection is about 3.3%.
SENP1 FRET inh – blocks the human SENP1 SUMO protease catalytic domain. recombinant SENP1 catalytic domain, CyPet-SUMO1-YPet FRET cleavage. Q9P0U3. inhibition, % at 10 µM. AID 624204. hit rate 0.21% among 360,000;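 active means inhibition at least 30% at 10 µM, raw YFP signal under a set limit, fluorescence ratio 0.5 to 1.5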;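 further: 0% = enzyme with DMSO and 100% = no enzyme wells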
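Test system: hSENP1 catalytic domain, recombinant; Amount: 20 pM final SENP1 enzyme; Medium: Tris pH 8 buffer plus EDTA, NaCl, BME, BSA, NP40, catalase; Schedule: 50 min enzyme reaction, room temperature, light-protected; Technique: FRET fluorescence in CFP and YFP emission channels; Controls: no-enzyme wells low, DMSO-plus-enzyme wells high control.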
SENP8 block-1 – SENP8 (human) protease inhibition; Q96LD8; AID 602440; inhibition, % at 20 µM; hit rate 0.64% among 360,000; recombinant SENP8, Nedd8 substrate fluorescence; in the data active means inhibition mostly above about 40%, no sharp cut-off; inactive means mostly below about 27%
SENP7 inh – blocks the human protease SENP7; Q9BQF6; recombinant SENP7, Z-RLRGG-aminoluciferin luminescence, 40 min; inhibition, % at 5 µM; hit rate 1.5% among 330,000;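 active means inhibition above about 50% at the single test dose, limit read from the data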;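 further: plate controls were DMSO with enzyme for no effect and no enzyme buffer wells for full effect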
SENP6 inh – inhibitors of human SENP6 protease; Q9GZR1; Recombinant SENP6 catalytic domain, aminoluciferin luminescence; inhibition, % at 10 µM; hit rate 1.8% among 330,000; AID 2599;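 active means inhibition above about 50% at the single tested dose, limit read from the data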;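 further: plate controls were DMSO wells with enzyme for no effect and DMSO wells lacking enzyme for full effect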
Target sequence (Q9GZR1 628-1112 limits assumed): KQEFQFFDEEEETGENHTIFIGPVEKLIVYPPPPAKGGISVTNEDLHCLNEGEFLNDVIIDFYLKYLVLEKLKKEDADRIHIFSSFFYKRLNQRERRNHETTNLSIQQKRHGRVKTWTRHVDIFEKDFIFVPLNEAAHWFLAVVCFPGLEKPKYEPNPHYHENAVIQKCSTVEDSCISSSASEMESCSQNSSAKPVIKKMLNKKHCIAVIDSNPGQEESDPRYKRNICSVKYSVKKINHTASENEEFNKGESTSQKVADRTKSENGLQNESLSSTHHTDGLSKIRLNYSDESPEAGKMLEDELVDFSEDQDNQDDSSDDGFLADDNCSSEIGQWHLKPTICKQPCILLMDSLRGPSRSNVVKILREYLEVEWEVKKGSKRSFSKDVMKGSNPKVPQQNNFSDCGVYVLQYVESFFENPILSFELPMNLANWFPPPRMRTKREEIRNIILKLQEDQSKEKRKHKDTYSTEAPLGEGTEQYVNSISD
CendR NRP1 mod – NRP-1/CendR interaction modulation. O14786. FAM-RPARPAR peptide binding to NRP-1, fluorescence polarization. inhibition, % at 25 µM. hit rate 0.85% among 360,000;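 active means inhibition or corrected inhibition above about 18%, plus a signal ratio from 0.5 to 1.5, limit read from the data, passing the limit was not always enough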
SENP8 block-2 – SENP8 protease inhibition; Q96LD8; purified SENP8, Z-RLRGG-aminoluciferin cleavage, luminescence; inhibition, % at 10 µM; hit rate 1.2% among 330,000; AID 2540; in the data active means inhibition above about 50%
* marks the source's active call; other numbers are inactive results.

CC1CN(S(=O)(=O)c2cc(C(=O)NC(C)c3cccnc3)ccc2Cl)CC(C)O1 (stereo unspecified) was read as SENP1 FRET inh -1.4, SENP8 block-1 -0.4, SENP7 inh 4.9, SENP6 inh -4.4, CendR NRP1 mod 19.9* and SENP8 block-2 2.1.
For O=C(NCC1CCCO1)c1ccc(Br)c(S(=O)(=O)N2CCOCC2)c1 (stereo unspecified) the results were SENP1 FRET inh -0.7, SENP8 block-1 18.6, SENP7 inh 3.9, SENP6 inh -0.8, CendR NRP1 mod 0.3 and SENP8 block-2 2.8.
Screening Cc1ccc(NS(=O)(=O)c2ccc3[nH]c(=O)oc3c2)cc1Cl returned SENP1 FRET inh 5.0, SENP8 block-1 6.4, SENP7 inh 11.8, SENP6 inh 13.4, CendR NRP1 mod -13.7 and SENP8 block-2 -3.0.
`Cc1cc(C)cc(N(C(=O)CNC(=O)c2ccco2)C(C(=O)NC2CCCCC2)c2ccncc2)c1` (stereo unspecified) gave SENP1 FRET inh -0.4, SENP8 block-1 7.3, SENP7 inh -9.8, SENP6 inh -23.7, CendR NRP1 mod 21.5* and SENP8 block-2 0.1.
Cc1ccc(S(=O)(=O)N(C)c2ccc3c(c2)C(=O)c2ccccc2-3)cc1 was read as SENP1 FRET inh 8.2, SENP8 block-1 15.5 and CendR NRP1 mod -13.6.
Screening COc1ccc(N=Cc2c(O)c3ccccc3n2C(C)=O)cc1 returned SENP1 FRET inh -34.6, SENP8 block-1 -91.4, SENP7 inh 2.2, SENP6 inh 33.1, CendR NRP1 mod -15.8 and SENP8 block-2 5.2.
For Cc1nn(-c2ccccn2)c2c1C(=O)C(Br)CC2 (stereo unspecified) the results were SENP1 FRET inh -23.3, SENP8 block-1 66.2* and CendR NRP1 mod 8.3.
`Cc1ccc(OCC(=O)N/N=C/c2cccn2C)cc1` gave SENP1 FRET inh 0.4, SENP8 block-1 -204.7, SENP7 inh -5.2, SENP6 inh -10.0, CendR NRP1 mod -9.8 and SENP8 block-2 -0.4.
Screening CS(=O)(=O)N(CC(=O)Nc1ccccc1-c1ccccc1)c1ccccc1 returned SENP1 FRET inh 0.1, SENP8 block-1 5.9, SENP7 inh -2.9, SENP6 inh 27.5, CendR NRP1 mod 19.3 and SENP8 block-2 2.5.
O=C(NCc1cccs1)c1ccc(Cl)c(S(=O)(=O)N2CCOCC2)c1 was read as SENP1 FRET inh 1.7, SENP8 block-1 21.6 and CendR NRP1 mod 30.8*.
For O=C(CSc1ccc(Cl)cc1)Nc1ccccc1Oc1ccccc1 the results were SENP1 FRET inh -0.9, SENP8 block-1 23.4, SENP7 inh 6.0, SENP6 inh 6.8, CendR NRP1 mod 2.0 and SENP8 block-2 7.7.
For O=C(C1=C[C@H](c2ccc(C(F)(F)F)cc2)C[C@H](OCCCCO)O1)N1CCN(Cc2ccc3c(c2)OCO3)CC1 the results were SENP1 FRET inh 0.9, SENP8 block-1 16.8, SENP7 inh 7.2, SENP6 inh -20.3, CendR NRP1 mod 28.8* and SENP8 block-2 -11.8.
For COc1ccccc1N1CC(C(=O)Nc2ccc3c(c2)OCO3)CC1=O (stereo unspecified) the results were SENP1 FRET inh -0.6, SENP8 block-1 1.1, SENP7 inh 2.3, SENP6 inh 0.9, CendR NRP1 mod 3.8 and SENP8 block-2 0.0.
Screening COc1ccc(C(=O)CSc2ccc(-c3ccccc3)nn2)cc1 returned SENP1 FRET inh 1.6, SENP8 block-1 6.2, SENP7 inh -1.6, SENP6 inh 4.1, CendR NRP1 mod 1.8 and SENP8 block-2 -0.3.
`COc1ccc(-n2nnc3c(SCC(=O)NCc4ccco4)ncnc32)cc1` gave SENP1 FRET inh 1.4, SENP8 block-1 -25.3, SENP7 inh 28.6, SENP6 inh 40.5, CendR NRP1 mod 35.7* and SENP8 block-2 21.0.
COc1c(C)cc(C(O)c2ncc(-c3ccccc3C(F)(F)F)[nH]2)cc1C (stereo unspecified) was read as SENP1 FRET inh -0.6, SENP8 block-1 20.0 and CendR NRP1 mod 11.5.
`Cc1ccc(S(=O)(=O)N/N=C\c2cn(CC(N)=O)c3ccccc23)cc1C` gave SENP1 FRET inh -1.7, SENP8 block-1 5.7, SENP7 inh -9.8, SENP6 inh -9.8, CendR NRP1 mod 25.2* and SENP8 block-2 -7.9.
For COC1OC2COC(c3ccccc3)OC2C(O)C1NC(=O)c1ccccc1 (stereo unspecified) the results were SENP1 FRET inh 1.3, SENP8 block-1 11.1 and CendR NRP1 mod 11.5.
Screening Cc1ccc(OCC(=O)N/N=C/c2ccccc2)c([N+](=O)[O-])c1 returned SENP1 FRET inh 3.6, SENP8 block-1 6.5 and CendR NRP1 mod 18.9*.
Screening O=C(O)c1ccc(COc2ccc3ccccc3c2)o1 returned SENP1 FRET inh -0.3, SENP8 block-1 16.1, SENP7 inh 54.9*, SENP6 inh 88.8*, CendR NRP1 mod -0.4 and SENP8 block-2 81.3*.
For COc1cc(F)ccc1-c1csc(C(O)c2ccc(F)cc2)n1 (stereo unspecified) the results were SENP1 FRET inh 1.8, SENP8 block-1 14.7 and CendR NRP1 mod 2.8.
COC(=O)C[C@@H]1CC[C@H](NC(=O)CC2CC2)[C@@H](CO)O1 was read as SENP1 FRET inh 0.8, SENP8 block-1 19.0 and CendR NRP1 mod 3.4.
Screening Cc1ccc(NC(=O)[C@H](CC(C)C)NC(=O)[C@@H]2Cc3ccccc3CN2)cc1 returned SENP1 FRET inh 2.0, SENP8 block-1 11.4, SENP7 inh 3.3, SENP6 inh -1.5, CendR NRP1 mod 21.2* and SENP8 block-2 -4.4.
`C/C(=N/NC(=O)c1ccc(Br)o1)c1cccs1` gave SENP1 FRET inh -0.6, SENP8 block-1 -4.4, SENP7 inh 29.8, SENP6 inh 29.4, CendR NRP1 mod 8.7 and SENP8 block-2 10.2.
Cc1ccc(OCc2ccc(C(=O)O)o2)c([N+](=O)[O-])c1 was read as SENP1 FRET inh 1.0, SENP8 block-1 30.2, SENP7 inh 59.0*, SENP6 inh 77.1*, CendR NRP1 mod 4.5 and SENP8 block-2 71.9*.
For COc1cccc2c1OCC/C2=N\NC(=O)COc1ccccc1C the results were SENP1 FRET inh 1.0, SENP8 block-1 -167.2, SENP7 inh 2.3, SENP6 inh -10.3, CendR NRP1 mod 31.8* and SENP8 block-2 -7.7.
C=CCn1c(SCC(=O)Nc2cc(C)on2)nnc1C1COc2ccccc2O1 (stereo unspecified) was read as SENP1 FRET inh 1.1, SENP8 block-1 -5.7, SENP7 inh -12.9, SENP6 inh -16.0, CendR NRP1 mod -10.5 and SENP8 block-2 -10.3.

Screens (PubChem)
